Experimental data reported in ChEMBL document CHEMBL1121884, “Piperazinylquinoxalines with central serotoninmimetic activity” (1981).

Key:
Type in all cases: functional
Rattus norvegicus [1] = assay: Ability to elicit head twitches in rats a response characteristic of a serotonin mimetic action in the central nervous system was measured after 4 mg/kg of ip administration; 2/10; conditions: route intraperitoneal
Rattus norvegicus [2] = assay: Serotonin neuronal reuptake blocking activity was determined by the antagonism of the head twitch response induced by treatment of rats with p-chloromethamphetamine (PCMA) after 4 mg/kg of ip administration; 7/10; conditions: route intraperitoneal
Outline: (§1)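 Female Sprague-Dawley rats (150-250 g) dosed ip with compound in 1% methylcellulose vehicle. p-Chloromethamphetamine 6.0 mg/kg ip was given 1 h later, and head movements were observed 30 min after that. Scored as number of rats not showing head twitches. Six rats per dose unless otherwise noted. Doses expressed as base weight.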

Rattus norvegicus [3] = assay: Ability to elicit head twitches in rats a response characteristic of a serotonin mimetic action in the central nervous system was measured after 0.4 mg/kg of ip administration; 0/10; conditions: route intraperitoneal
Rattus norvegicus [4] = assay: Ability to elicit head twitches in rats a response characteristic of a serotonin mimetic action in the central nervous system after 40 mg/kg of ip administration; 3/10; conditions: route intraperitoneal
Rattus norvegicus [5] = assay: Serotonin neuronal reuptake blocking activity was determined by the antagonism of the head twitch response induced in rats with p-chloromethamphetamine (PCMA) after 40 mg/kg of ip administration;9/10; conditions: route intraperitoneal; outline: as §1
Rattus norvegicus [6] = assay: Serotonin neuronal reuptake blocking activity was determined by the antagonism of the head twitch response induced by treatment of rats with p-chloromethamphetamine (PCMA) after 0.4 mg/kg of ip administration; 6/10; conditions: route intraperitoneal; outline: as §1
Rattus norvegicus [7] = assay: Serotonin neuronal reuptake blocking activity was determined by the antagonism of the head twitch response induced by treatment of rats with p-chloromethamphetamine (PCMA) after 1.0 mg/kg of ip administration; 5/36; conditions: route intraperitoneal
Outline: (§2)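 Female Sprague-Dawley rats (150-250 g) dosed ip with compound (1% methylcellulose vehicle, dose as base weight), then p-chloromethamphetamine 6.0 mg/kg ip 1 h later; head twitches observed 30 min after PCMA; scored as rats not twitching; usually six rats per dose; ED50 = dose antagonizing PCMA head twitch in 50% of animals, with 95% confidence limits.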

Rattus norvegicus [8] = assay: Serotonin neuronal reuptake blocking activity was determined by the antagonism of the head twitch response induced by treatment of rats with p-chloromethamphetamine (PCMA) after 3 mg/kg of ip administration; 13/36; conditions: route intraperitoneal; outline: as §2
Rattus norvegicus [9] = assay: Ability to elicit head twitches in rats a response characteristic of a serotonin mimetic action in the central nervous system was measured after 3 mg/kg of ip administration; 11/36; conditions: route intraperitoneal
Outline: (§3)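 Female Sprague-Dawley rats (150-250 g), compound given ip in 1% methylcellulose vehicle, dose as base weight; quantal scoring of rats showing at least one head twitch during a 2-min observation beginning 30 min after dosing; usually six rats per dose level; vehicle controls run.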

Rattus norvegicus [10] = assay: Ability to elicit head twitches in rats a response characteristic of a serotonin mimetic action in the central nervous system was measured after 1 mg/kg of ip administration; 5/36; conditions: route intraperitoneal; outline: as §3
Rattus norvegicus [11] = assay: Serotonin neuronal reuptake blocking activity was determined by the antagonism of the head twitch response induced in rats with p-chloromethamphetamine (PCMA) after 9 mg/kg of ip administration; 24/36; conditions: route intraperitoneal; outline: as §2
Rattus norvegicus [12] = assay: Serotonin neuronal reuptake blocking activity was determined by the antagonism of the head twitch response induced in rats with p-chloromethamphetamine (PCMA) after 9 mg/kg of ip administration; conditions: route intraperitoneal; outline: as §2
Rattus norvegicus [13] = assay: Serotonin neuronal reuptake blocking activity was determined by the antagonism of the head twitch response induced by treatment of rats with p-chloromethamphetamine (PCMA) after 3 mg/kg of ip administration; conditions: route intraperitoneal; outline: as §2
Rattus norvegicus [14] = assay: Ability to elicit head twitches in rats a response characteristic of a serotonin mimetic action in the central nervous system was measured after 3 mg/kg of ip administration; conditions: route intraperitoneal; outline: as §3
Rattus norvegicus [15] = assay: Ability to elicit head twitches in rats a response characteristic of a serotonin mimetic action in the central nervous system after 9 mg/kg of ip administration; conditions: route intraperitoneal; outline: as §3
Rattus norvegicus [16] = assay: Serotonin neuronal reuptake blocking activity was determined by the antagonism of the head twitch response induced by treatment of rats with p-chloromethamphetamine (PCMA) after 1.0 mg/kg of ip administration; conditions: route intraperitoneal; outline: as §2
Rattus norvegicus [17] = assay: Ability to elicit head twitches in rats a response characteristic of a serotonin mimetic action in the central nervous system was measured after 1.0 mg/kg of ip administration; conditions: route intraperitoneal; outline: as §3
[18] = target: T1, Serotonin (5-HT) receptor (Rattus norvegicus) (UniProt P35563+P35365+P32305+P31388+Q9JJ16+P28564+P30994+Q62758+P08909+P14842+P30940+P35364+P19327+P28565); assay: (§4) Ability to elicit head twitches in rats (a serotonin mimetic response); parameters: concentration or dose not given beside the values; outline: as §3
[19] = target: T1, Serotonin (5-HT) receptor (Rattus norvegicus); assay: as §4; parameters: concentration or dose not given beside the values; outline: as §3; remark: listed apart in the source
[20] = target: Sodium-dependent serotonin transporter (Rattus norvegicus) (UniProt P31652); assay: (§5) Serotonin neuronal reuptake blocking activity was determined by the antagonism of the head twitch response induced by treatment of rats; parameters: concentration or dose not given beside the values; outline: as §2
[21] = target: T1, Serotonin (5-HT) receptor (Rattus norvegicus); assay: as §4; parameters: concentration or dose not given beside the values; outline: as §3; remark: listed apart in the source
Rattus norvegicus [22] = assay: Serotonin neuronal reuptake blocking activity was determined by the antagonism of the head twitch response induced in rats with p-chloromethamphetamine (PCMA) after 40 mg/kg of ip administration; 2/4; conditions: route intraperitoneal; outline: as §2
[23] = target: Sodium-dependent serotonin transporter (Rattus norvegicus) (UniProt P31652); assay: as §5; parameters: concentration or dose not given beside the values; outline: as §2; remark: listed apart in the source
Rattus norvegicus [24] = assay: Serotonin neuronal reuptake blocking activity was determined by the antagonism of the head twitch response induced by treatment of rats with p-chloromethamphetamine (PCMA) after 1 mg/kg of ip administration; conditions: route intraperitoneal; outline: as §2
Rattus norvegicus [25] = assay: Ability to elicit head twitches in rats a response characteristic of a serotonin mimetic action in the central nervous system after 6 mg/kg of ip administration; conditions: route intraperitoneal; outline: as §3
Rattus norvegicus [26] = assay: Serotonin neuronal reuptake blocking activity was determined by the antagonism of the head twitch response induced by treatment of rats with p-chloromethamphetamine (PCMA) after 2 mg/kg of ip administration; conditions: route intraperitoneal; outline: as §2
Rattus norvegicus [27] = assay: Ability to elicit head twitches in rats a response characteristic of a serotonin mimetic action in the central nervous system was measured after 2 mg/kg of ip administration; conditions: route intraperitoneal; outline: as §3
Rattus norvegicus [28] = assay: Ability to elicit head twitches in rats a response characteristic of a serotonin mimetic action in the central nervous system was measured after 0.67 mg/kg of ip administration; conditions: route intraperitoneal; outline: as §3
Rattus norvegicus [29] = assay: Serotonin neuronal reuptake blocking activity was determined by the antagonism of the head twitch response induced in rats with p-chloromethamphetamine (PCMA) after 6 mg/kg of ip administration; conditions: route intraperitoneal; outline: as §2
Rattus norvegicus [30] = assay: Serotonin neuronal reuptake blocking activity was determined by the antagonism of the head twitch response induced by treatment of rats with p-chloromethamphetamine (PCMA) after 0.67 mg/kg of ip administration; conditions: route intraperitoneal; outline: as §2
Rattus norvegicus [31] = species: Rattus norvegicus; assay: ED50 value expresses the inhibition of serotonin reuptake in rat.; outline: as §2

Sequence of Sodium-dependent serotonin transporter (Rattus norvegicus) (P31652 whole entry): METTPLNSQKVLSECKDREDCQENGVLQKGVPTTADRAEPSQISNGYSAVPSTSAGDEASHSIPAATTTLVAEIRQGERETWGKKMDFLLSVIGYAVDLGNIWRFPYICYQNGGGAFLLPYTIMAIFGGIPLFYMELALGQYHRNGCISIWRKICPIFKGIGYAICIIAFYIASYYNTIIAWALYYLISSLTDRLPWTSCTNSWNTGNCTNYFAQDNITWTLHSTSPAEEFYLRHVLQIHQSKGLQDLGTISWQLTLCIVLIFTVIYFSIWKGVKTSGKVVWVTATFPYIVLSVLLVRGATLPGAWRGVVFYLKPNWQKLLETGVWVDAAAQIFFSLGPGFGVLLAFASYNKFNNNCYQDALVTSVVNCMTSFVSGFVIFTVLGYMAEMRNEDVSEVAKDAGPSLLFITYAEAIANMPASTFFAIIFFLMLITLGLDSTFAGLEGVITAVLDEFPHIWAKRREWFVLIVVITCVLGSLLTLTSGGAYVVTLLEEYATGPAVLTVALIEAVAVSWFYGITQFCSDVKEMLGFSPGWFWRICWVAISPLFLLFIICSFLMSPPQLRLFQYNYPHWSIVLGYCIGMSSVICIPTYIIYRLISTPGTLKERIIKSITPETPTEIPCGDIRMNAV

Cl.FC(F)(F)c1ccc2nc(N3CCNCC3)cnc2c1 showed an Activity (Rattus norvegicus [1]) of 2, a PCMA antagonism (Rattus norvegicus [2]) of 7 and an Activity (Rattus norvegicus [3]) of 0. The Activity (Rattus norvegicus [4]) was 3, the PCMA antagonism (Rattus norvegicus [5]) was 9 and the PCMA antagonism (Rattus norvegicus [6]) was 6.

N#Cc1ccc2nc(N3CCNCC3)cnc2c1 gave a PCMA antagonism (Rattus norvegicus [7]) of 5, a PCMA antagonism (Rattus norvegicus [8]) of 13 and an Activity (Rattus norvegicus [9]) of 11. It also gave an Activity (Rattus norvegicus [10]) of 5 and a PCMA antagonism (Rattus norvegicus [11]) of 24.

For Cn1c(=O)c(N2CCNCC2)nc2ccccc21, the PCMA antagonism (Rattus norvegicus [12]) was 0, the PCMA antagonism (Rattus norvegicus [13]) was 2 and the Activity (Rattus norvegicus [14]) was 3. It also gave an Activity (Rattus norvegicus [15]) of 5, a PCMA antagonism (Rattus norvegicus [16]) of 1 and an Activity (Rattus norvegicus [17]) of 1.

Cl.Clc1cccc2nc(N3CCNCC3)cnc12 showed an Activity [18] of 0, an Activity [19] of 2 and a PCMA antagonism [20] of 0. The Activity [21] was 0, the PCMA antagonism (Rattus norvegicus [22]) was 2 and the PCMA antagonism [23] was 0.

CN1CCN(c2cnc3cc(Cl)ccc3n2)CC1.Cl gave a PCMA antagonism (Rattus norvegicus [12]) of 4, a PCMA antagonism (Rattus norvegicus [13]) of 2 and an Activity (Rattus norvegicus [14]) of 1. The PCMA antagonism (Rattus norvegicus [24]) was 2, the Activity (Rattus norvegicus [15]) was 1 and the Activity (Rattus norvegicus [17]) was 0.

Clc1ccc2ncc(N3CCNCC3)nc2c1 gave a PCMA antagonism (Rattus norvegicus [12]) of 5, a PCMA antagonism (Rattus norvegicus [13]) of 3 and an Activity (Rattus norvegicus [14]) of 1. It also gave an Activity (Rattus norvegicus [15]) of 3, a PCMA antagonism (Rattus norvegicus [16]) of 1 and an Activity (Rattus norvegicus [17]) of 0.

For CS(=O)(=O)c1ccc2nc(N3CCNCC3)cnc2c1, the Activity (Rattus norvegicus [25]) was 2, the PCMA antagonism (Rattus norvegicus [26]) was 0 and the Activity (Rattus norvegicus [27]) was 1. The Activity (Rattus norvegicus [28]) was 0, the PCMA antagonism (Rattus norvegicus [29]) was 0 and the PCMA antagonism (Rattus norvegicus [30]) was 2.

Molecule CN(C)CCCN1c2ccccc2CCc2ccc(Cl)cc21 [CLOMIPRAMINE] has an ED50 (Rattus norvegicus [31]) of 2 mg/kg.
